Compound activity deposited in PubChem by The Scripps Research Institute Molecular Screening Center.
CHRM4 agonist: agonists of human muscarinic M4 receptor (CHRM4); AID 624127; activation, % at 3 µM; 360,000 compounds, 0.14% hits; CHO-K1 hM4/Gqi5, Fluo-8 calcium fluorescence; vehicle 0%, full acetylcholine response 100%;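 active means activation above the run mean over all test wells plus 3 SD, cut at about 32% in these data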;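 further: peak over basal fluorescence ratio per well then scaled between controls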
Target sequence (P08173 whole entry, looked up): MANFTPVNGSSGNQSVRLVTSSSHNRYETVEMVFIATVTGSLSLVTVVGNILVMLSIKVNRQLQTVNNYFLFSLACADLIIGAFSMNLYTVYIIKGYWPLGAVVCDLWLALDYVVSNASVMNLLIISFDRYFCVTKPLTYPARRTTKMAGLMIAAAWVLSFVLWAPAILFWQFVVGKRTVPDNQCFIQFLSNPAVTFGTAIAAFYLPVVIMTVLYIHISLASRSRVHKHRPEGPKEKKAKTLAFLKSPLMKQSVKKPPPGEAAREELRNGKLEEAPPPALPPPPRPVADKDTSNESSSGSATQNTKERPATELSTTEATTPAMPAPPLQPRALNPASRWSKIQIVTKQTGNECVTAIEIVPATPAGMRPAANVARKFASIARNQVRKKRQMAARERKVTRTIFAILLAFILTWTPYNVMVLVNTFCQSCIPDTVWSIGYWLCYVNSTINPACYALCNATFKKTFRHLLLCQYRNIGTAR
M4 antag: antagonists of human muscarinic M4 receptor (CHRM4) | 360,000 compounds, 0.73% hits | P08173 | CHO-hM4 cells, ACh EC80, Fluo-8 calcium fluorescence | inhibition, % at 3 µM;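 active means inhibition above its plate's cutoff, the mean inhibition of sample wells plus 3 SD, cut at about 27% in these data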
M5 antag: antagonists of human muscarinic M5 receptor (CHRM5); inhibition, % at 3 µM; 360,000 compounds, 0.59% hits; P08912; CHO-hM5 cells, Fluo-8 calcium fluorescence, ACh EC80;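 active means inhibition above a per-plate cutoff, the mean of that plate's test compounds plus 3 SD, cut at about 27% in these data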
M5 ag: CHRM5 agonism in calcium assay; P08912; CHO-K1 hM5 cells, Fluo-8 calcium fluorescence; 0% DMSO wells, 100% maximal acetylcholine response; activation, % at 3 µM; 360,000 compounds, 0.19% hits; AID 624037;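 active means activation above the run's mean over test compounds plus 3 SD, cut at about 23% in these data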;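 further: signal is peak over basal fluorescence ratio across the kinetic read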
M5 PAM: positive allosteric modulators of human muscarinic M5 receptor; activation, % at 3 µM; 360,000 compounds, 0.3% hits; P08912; CHO-K1 hM5, Fluo-8 calcium, ACh EC20 PAM; 0% = ACh EC20, 100% = ACh EC100;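 active means activation above the run cutoff, the mean activation of all test compounds plus 3 SD, cut at about 18% in these data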
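System: CHO-K1 cell line with stable human muscarinic M5 receptor expression | Also added: EC20 acetylcholine as agonist stimulus | Compound: One concentration, 3 µM final (nominal) | Timing: Fluo-8 loading 80 min at 37 °C plus 30 min room temperature | Measured by: Fluo-8 calcium dye fluorescence, kinetic read | Read-out basis: % activation, ACh-normalized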
CHRM4 PAM: positive allosteric modulators of human muscarinic M4 receptor | CHO-K1 hM4/Gqi5, Fluo-8 calcium fluorescence, ACh EC20; 0% = ACh EC20, 100% = maximal ACh | activation, % at 3 µM | 360,000 compounds, 0.4% hits | AID 624126;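 active means activation above its plate's cutoff, the mean activation of sample wells plus 3 SD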
Each line names hits and unclear results; the compound was inactive in the other large screens. Hits are enriched below; roughly 1.8% of the tested compounds scored in any of these assays.

Cc1ccc(O)c(C(=O)c2cnc3c(c2)c(=O)n(C)c(=O)n3C)c1	none
CC(=O)C1=C(O)C(=O)N(c2ccc(Br)cc2)C1c1cccc([N+](=O)[O-])c1 (configuration not stated)	none
O=C(NCC(c1cccs1)N1CCOCC1)c1ccccc1NS(=O)(=O)c1ccc(Cl)c([N+](=O)[O-])c1 (configuration not stated)	M5 antag 43
Cc1ccc2c(c1)C(=O)C(=O)N2Cc1ccc(F)cc1	none
CCOC(=O)C=C(C(=O)OCC)C(=O)OCC	none
Fc1ccc(/C=C2\CCCC3=C2Nc2ncnn2C3c2ccc(F)cc2)cc1 (configuration not stated)	M4 antag 28
CCOc1ccc(N(C(C)C(=O)N2CCOCC2)S(C)(=O)=O)cc1 (configuration not stated)	none
COc1cc(C(=O)Nc2ccc(S(=O)(=O)N3CCOCC3)cc2)c([N+](=O)[O-])cc1OC	none
CC(C)C[C@H](NC(=O)[C@H](Cc1ccccc1)n1c(=O)[nH]c2ccccc2c1=O)C(=O)N1CCC[C@H]1C(=O)O	none
Cc1ccc(C(=O)NCc2ccco2)cc1Br	CHRM4 PAM 19.6
O=C(CCN1CCOCC1)N1c2ccccc2Sc2ccc(Cl)cc21	M4 antag 57, M5 antag 95
CC(Oc1ccc(F)cc1)c1ccnc2nc(/N=C/N(C)C)nn12 (configuration not stated)	none
COc1ccc(OC)c(NC(=O)CSc2nc(C)cs2)c1	CHRM4 PAM 45
Cn1c(=O)c(S(=O)C2CCCCC2)c(O)c2ccccc21 (configuration not stated)	none
CC(C)Nc1ccc(C(CC(N)=O)NC(=O)c2ccc(Br)cc2)cc1[N+](=O)[O-] (configuration not stated)	M5 PAM 20
Cc1nc2ccccc2n1CC(O)COc1ccccc1Cl (configuration not stated)	M4 antag 30
CC(C)C[C@H]1CN=C(N(C)C)N1CCc1cccc(F)c1	none
CCOC(=O)CN(C(=O)CSc1nnc(CNc2ccc(F)cc2)o1)c1ccccc1	none
O=C(c1ccc(=O)oc1)N1CCN(C(c2ccccc2)c2ccccc2)CC1	M4 antag 43, M5 antag 36
O=C(Nc1nccs1)c1ncc(Cl)c(Cl)c1Cl	M5 antag 30
Cc1nn(-c2ccccc2)c(C)c1C(=O)OCC(=O)N1c2ccccc2NC(=O)C1(C)C	M4 antag 32.7
Cc1onc(-c2c(Cl)cccc2Cl)c1C(=O)N1CCc2ccccc2C1	M4 antag 32
COc1cc(/C=C2\SC(=S)N(CCC(=O)Nc3ccccc3)C2=O)cc(OC)c1OC	none
CCOC(=O)C1CCCN(C(=O)Cc2c(C(=O)O)[nH]c3ccccc23)C1 (configuration not stated)	M5 ag 38
O=C(C1=C[C@@H](c2coc3ccccc3c2=O)C[C@@H](OCCCCO)O1)N1CCN(Cc2ccccc2)CC1	none
O=C(NCCc1ccc(F)cc1)C1CCCO1 (configuration not stated)	none
COc1ccc(-n2c(Cc3cccn3C)nnc2SCC(=O)Nc2cccc(OC)c2)cc1	CHRM4 PAM 18.5
Cn1cc(S(=O)(=O)N2CCc3ccccc32)cc1C(=O)NC(C)(C)C	M4 antag 37.5, M5 antag 41.4
CN(C)c1ccc(/C=N/NC(=S)NCc2ccccc2)cc1	none
Cc1ccc(-c2csc(N3CCC[C@@H]3C(=O)NCCn3c(-c4ccncc4)nc4ccccc43)n2)cc1	M4 antag 47.8
FC(F)(F)c1nc2ccccc2[nH]1	CHRM4 PAM 15.0
O=C(NCC1CCCO1)c1cccs1 (configuration not stated)	CHRM4 PAM 36
CCOc1ccc(/C=N\NC(=O)CC(=O)NCCc2ccccc2)cc1	none
Cc1sc2ncnc(N3CCC(C(=O)Nc4ccc(OC(F)F)c(Cl)c4)CC3)c2c1C	none
CCOC(=O)c1c(NC(=O)CN2C(=O)C(=O)N(C(C)C)C2=O)sc(C)c1CC	none
O=C(c1ccc2c(c1)OCO2)C1CCCN(Cc2ccccc2OC(F)F)C1 (configuration not stated)	M4 antag 40
O=C(NCc1ccccc1)c1ccc(CN2CCOCC2)cc1	none
Cc1ccc(CNC(=O)c2cc(C)nn2-c2ccccc2)cc1	none
COC(=O)c1ccc(CN2CCC(Oc3ccc(C(=O)N4CCCCC4)cc3)CC2)cc1	M4 antag 62
Nc1ccc2cc3[nH]c4cc(N)ccc4c3nc2c1	M4 antag 32.3, M5 antag 67.6, M5 ag 101.2
CCOc1ccc(N/C(N)=N/c2nc(C)cc(C)n2)cc1	CHRM4 agonist 50, M4 antag 50, M5 antag 39
Cc1ccc(C)c(C(=O)OCC(=O)Nc2cccc(S(=O)(=O)N3CCCCC3)c2)c1	none
CCCCc1c(-c2ccccc2)ncn1CCc1ccccc1OC	none
Cc1nc(N2CCN(C(=O)c3cnccn3)CC2)c2c3c(sc2n1)CC(C(C)(C)C)CC3 (configuration not stated)	none
CCN(CC(=O)Nc1ccc(NC(C)=O)cc1)C(=O)c1ccc(N(C)S(=O)(=O)c2ccc(C)cc2)cc1	none
CC(=O)N(C)c1ccc(NC(=O)Nc2ccc(C)c(C)c2)cc1	M4 antag 31, M5 antag 29
O=C(N/N=C/c1ccc(-c2ccc(Cl)c(C(=O)O)c2)o1)c1cc2c(ccc3ccccc32)o1	M4 antag 27
Cc1cc(C(=O)N2CCC2(C)C(=O)Nc2cc(C(C)(C)C)nn2C)nn1C (configuration not stated)	none
COc1ccc(NS(=O)(=O)c2cccc(C(=O)N/N=C/c3cn(-c4ccccc4)nc3-c3ccccc3)c2)cc1	M4 antag 51
CCCCc1cc(=O)oc2cc(OCc3cc(OC)c(OC)c(OC)c3)c(Cl)cc12	CHRM4 PAM 16
Cc1ccccc1NS(=O)(=O)c1cc(OCC(N)=O)c(C)cc1Cl	none
S=c1[nH]nc(-c2ccncc2)n1/N=C/C=C/c1ccccc1	none
Cc1ccc2nc(N(CCCN(C)C)C(=O)COc3ccc(Cl)cc3)sc2c1	CHRM4 agonist 38
Cc1cc(C)nc(/N=C(\N)Nc2ccc(CC(=O)OC(C)C)cc2)n1	CHRM4 agonist 113, M4 antag 83, M5 antag 42, M5 ag 31
COc1ccc(-c2cc(C(F)(F)F)nc(S(=O)(=O)CCCC(=O)Nc3cccc(O)c3)n2)cc1OC	M5 antag 27
CN1CCCCC1CCN1c2ccccc2Sc2ccc(S(C)=O)cc21 (configuration not stated)	M4 antag 88.0, M5 antag 98.4
O=C1NC(c2ccncc2)C(C(=O)c2cccs2)C(O)(C(F)(F)F)N1 (configuration not stated)	M4 antag 29.6
